Laboratory results taken from paper PMC3080470 (Biopharmaceutics & drug disposition, 2011).
Read-outs that look alike come from different tables or passages of the source. Marks after values point to notes of the source that are not given here. Numbered stars: 1 amine (or outer) side, 2 acyl side, 3 side chain; on linkers, the order of the positions; unused ones are H or OH. Bridge positions count the residues as written; N and C are the ends. Square brackets hold non-standard residues; d marks the D form. Peptide text beside a SMILES is read from it. * marks the point of attachment. hTyr(3S-OH,4S-OH,3'-OSO3H) = N[C@H](C(=O)O)[C@H](O)[C@@H](O)c1ccc(O)c(OS(=O)(=O)O)c1; Orn(4R-OH,5R-OH) = O=C([C@H](C[C@@H](O)[C@@H](O)N[*:3])N[*:1])[*:2]; Pro(3S-OH,4S-Me) = C[C@H]1CN[C@H](C(=O)O)[C@H]1O; X1 = CCCCCOc1ccc(-c2cc(-c3ccc(C(=O)*)cc3)no2)cc1; Gln(3R-OH) = NC(=O)C[C@@H](O)[C@H](N)C(=O)O; Hyp = O=C(O)[C@@H]1C[C@@H](O)CN1

Key:
[1] = Micafungin serum fraction unbound by equilibrium dialysis; format: in vitro ADME; details: human, pH 7.4
Outline: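 Serum from neonates (23–40 wk gestation, postnatal 1–52 days, 0.6–3.5 kg; n=6) or adults (n=6) spiked with 10 μM test compound. Dialysed against an equal volume of 100 mM sodium phosphate, pH 7.4, for 4.5 hr at 37°C with 100 rpm shaking. Both sides quantified by HPLC-fluorescence (ex 273/em 464 nm) with diclofenac internal standard and matrix-matched calibration. fu = buffer/serum concentration.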

[2] = tested on: sandwich-cultured human hepatocytes; details: cited from earlier work
[3] = adult; well-stirred model, fu 0.004, QH 21 ml/min/kg; ref Yanni et al. [8]; cited from earlier work
[4] = cited from earlier work
[5] = cited from earlier work; remark: listed apart in the source
[6] = human adult, ref Yanni et al. [8]

Row | Molecule | fraction unbound at 4.5 hr, 10 μM ([1]; serum from adults) | fraction unbound at 4.5 hr, 10 μM ([1]; serum from neonates) | Intrinsic Biliary Cl ([2]; adult, sandwich-cultured human hepatocytes, B-CLEAR, ref Yanni et al. [8]) | Intrinsic Accumulation Cl ([2]; adult, sandwich-cultured human hepatocytes, ref Yanni et al. [8]) | In vitro intrinsic accumulation Cl ([2]; sandwich-cultured human hepatocytes from adult liver donors, no albumin) | Calculated Biliary Cl [3] | Calculated Plasma Cl [3] | Observed Biliary Cl [4, 6] | Observed Plasma Cl [4, 6] | Observed Plasma Cl ([4]; human neonate, ref Heresi et al. [5]) | share of plasma clearance that occurs via biliary elimination of the parent drug ([4]; pharmacokinetic studies with 14C-micafungin) | plasma protein binding ([5]; in humans and animals) | binding to plasma proteins ([5]; stated in abstract, no reference given) | clearance in neonates (< 3 months) compared to older children (2-11y) ([4]; human) | unbound fraction in blood [5]
1 | CCCCCOc1ccc(-c2cc(-c3ccc(C(=O)N[C@H]4C[C@@H](O)[C@@H](O)NC(=O)[C@@H]5[C@@H](O)[C@@H](C)CN5C(=O)[C@H]([C@H](O)CC(N)=O)NC(=O)[C@H]([C@H](O)[C@@H](O)c5ccc(O)c(OS(=O)(=O)O)c5)NC(=O)[C@@H]5C[C@@H](O)CN5C(=O)[C@H]([C@@H](C)O)NC4=O)cc3)no2)cc1 [Micafungin] (X1-[Orn(4R-OH,5R-OH)]T[Hyp][hTyr(3S-OH,4S-OH,3'-OSO3H)][Gln(3R-OH)][Pro(3S-OH,4S-Me)]; lactam 1-C) | 0.004 | 0.033 | 14 ± 9 µL/min/mg | 24 ± 2 µL/min/mg | 23.5 ± 1.6 µL/min/mg | 0.101 ± 0.062 mL/min/kg | 0.175 ± 0.012 mL/min/kg | 0.160 mL/min/kg | 0.229 mL/min/kg | 0.622 ^# ml/min/kg | approximately 90% | > 99% | > 99.5% | – | –
2 | Caspofungin | – | – | – | – | – | – | – | – | – | – | – | – | – | significantly lower | about 3.5%
